Experimental data taken from ChEMBL document CHEMBL5346886 (Eur J Med Chem, 2023).
Calls of active or inactive are those of the source. The rule behind the calls is not given here.

Assays:
Murine hepatitis virus [1] = test: Potency index, ratio of GS-441524 EC50 to test compound EC50 for antiviral activity against Murine hepatitis virus-A59 infected in mouse L929 cells assessed as reduction in viral copy pre-infected with cell for 1 hrs followed by compound addition and measured after 48 hrs by RT-qPCR analysis; assay type: functional
[2] = system: Feline infectious peritonitis virus; test: Antiviral activity against Feline infectious peritonitis virus infected in CRFK cells assessed as reduction in viral copy pre-infected with cells for 1 hrs followed by compound addition and measured after 48 hrs by RT-qPCR analysis; assay type: functional, organism-based; settings: Alphacoronavirus 1, CRFK
In short: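 CRFK cells (CCoV, FIPV) or ST cells (TGEV) were grown in DMEM with 10% FBS at 37 °C, 5% CO2. At 80% confluence they were washed in serum-free medium and infected at MOI 0.01 for 1 h at 37 °C. Compounds were then added at 0.1–100 μmol/L, with DMSO as blank. After 48 h, cells and supernatants were analysed by qRT-PCR. Inhibition came from viral copy number, and EC50 from curve fitting.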

[3] = Drug metabolism in Sprague-Dawley rat assessed as hydrolysis-mediated ibuprofen metabolite formation at 5 mg/kg, iv administered as single dose and measured after 24 hrs by LC-MS/MS analysis; assay type: ADME, organism-based; settings: in vivo
[4] = Drug distribution in BALB/c mouse lung assessed as hydrolyzed ibuprofen metabolite at 200 mg/kg, po administered as single dose and measured after 1 hrs by LC-MS/MS analysis; assay type: ADME, organism-based; settings: in vivo
Murine hepatitis virus [5] = test: Antiviral activity against murine hepatitis virus-A59 infected in po dosed BALB/c mouse assessed as inhibition of viral replication in lungs administered once daily one hour post infection and measured after 3 days by qRT-PCR analysis; assay type: functional, organism-based; settings: dose 10-200 mg/kg, time 3.0 day
In short: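 SPF male BALB/c mice aged 3–4 weeks were put under isoflurane and inoculated intranasally with 30 μL MHV-A59 (TCID50 = 10−7.125/100 μL) in PBS. Oral dosing once daily in 15% Cremophor EL/82.5% PBS/2.5% DMSO started at 1 hpi and ran for four days; groups had 12 mice. At 3 dpi, 4 mice per group were killed and lung and liver M-gene copies measured by qRT-PCR.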

Murine hepatitis virus [6] = test: Antiviral activity against murine hepatitis virus-A59 infected in BALB/c mouse assessed as reduction in TNF-alpha production in lungs at 200 mg/kg, po administered once daily one hour post infection and measured after 3 days by ELISA analysis; assay type: functional, organism-based; settings: time 3.0 day
In short: (§1)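 MHV-A59 was inoculated intranasally into male BALB/c mice (30 μL, TCID50 = 10−7.125/100 μL), with oral dosing once daily from 1 hpi for four days. At 3 dpi, 0.1 g lung or liver from 4 mice per group was homogenized in 0.9 mL water at 4 °C and centrifuged. Supernatant IFN-β was read by ELISA; TNF-α, IFN-γ, IL-1β, IL-6 and CXCL10 by multi-analyte kit, with OD 450 nm against standards.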

Murine hepatitis virus [7] = test: Antiviral activity against murine hepatitis virus-A59 infected in BALB/c mouse assessed as reduction in IL-6 production in lungs at 200 mg/kg, po administered once daily one hour post infection and measured after 3 days by ELISA analysis; assay type: functional, organism-based; settings: time 3.0 day; in short: as §1
Murine hepatitis virus [8] = test: Antiviral activity against murine hepatitis virus-A59 infected in BALB/c mouse assessed as remission of hepatocyte necrosis at 200 mg/kg, po administered once daily one hour post infection and measured after 3 days by H&E staining based analysis; assay type: functional, organism-based; settings: time 3.0 day
In short: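 In male BALB/c mice (3–4 weeks), MHV-A59 was given intranasally (30 μL, TCID50 = 10−7.125/100 μL). Oral dosing once daily in a Cremophor EL/PBS/DMSO vehicle began at 1 hpi and lasted four days. At 3 dpi, lungs and livers from 4 mice per group were fixed in zinc formalin and paraffin-embedded. Sections of about 4 μm were stained with H&E and examined at 200× and 400×.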

Murine hepatitis virus [9] = test: Antiviral activity against murine hepatitis virus-A59 infected in BALB/c mouse assessed as survival rate at 10 mg/kg, po administered once daily one hour post infection and measured after 23 days relative to control; assay type: functional; settings: Murine coronavirus, A59, 552 h, time 23 day
In short: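 Male SPF BALB/c mice (3–4 weeks) were anaesthetised with isoflurane and given 30 μL MHV-A59 intranasally (TCID50 = 10−7.125/100 μL) in PBS. Oral dosing once daily in 15% Cremophor EL/82.5% PBS/2.5% DMSO began at 1 hpi and ran for four days, at 10, 50 or 200 mg/kg. There were 12 mice per group, with 4 culled at 3 dpi. Body weight, clinical signs and death were recorded daily to 23 days.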

**Q.** With `CC(C)Cc1ccc(C(C)C(=O)OC[C@H]2O[C@@](C#N)(c3ccc4c(N)ncnn34)[C@H](O)[C@@H]2O)cc1` (some centres undefined) as the molecule, how does the “Ratio EC50” value (Murine hepatitis virus [1]) read?
**A.** Its value is 8.

**Q.** And the EC50 [2]?
**A.** Its EC50 is 7.34 µM.

**Q.** What about the Drug metabolism [3] of the same molecule?
**A.** Its Drug metabolism is “Metabolite_Detected”.

**Q.** What about the Drug uptake [4] of the same molecule?
**A.** The Drug uptake was “Active”.

**Q.** And the Activity (Murine hepatitis virus [5])?
**A.** Its Activity is “Dose-Dependent Effect”.

**Q.** What about the Activity (Murine hepatitis virus [6]) of the same molecule?
**A.** The Activity was “Active”.

**Q.** What about the Activity (Murine hepatitis virus [7]) of the same molecule?
**A.** Its Activity is “Active”.

**Q.** And the Activity (Murine hepatitis virus [8])?
**A.** Its Activity is “Active”.

**Q.** What about the survival at 10 mg/kg (Murine hepatitis virus [9]) of the same molecule?
**A.** The survival at 10 mg/kg was 100%.
